Source: ChEMBL document CHEMBL1914438, “Synthesis and biological activity of novel N-cycloalkyl-(cycloalkylaryl)-2-[(3-R-2-oxo-2H-[1,2,4]triazino[2,3-c]quinazoline-6-yl)thio]acetamides” (2011)

How the values were obtained:
Format in all cases: functional
RXF 393 = experiment: Cytotoxicity against human RXF393 cells assessed as cell growth at 10^-5 M after 48 hrs by SRB assay; conditions: RXF 393, 48 h, read-out: Activity
How it was run: (§1)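 NCI human tumor cell line panel from nine cancer types. Each line was inoculated and preincubated 24–48 h, then exposed to a single concentration (10^-5 M) for 48 h. Growth was read by sulforhodamine B protein staining, measured spectrophotometrically. Value reported as percent growth of treated cells relative to untreated controls.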

TK-10 = experiment: Cytotoxicity against human TK10 cells assessed as cell growth at 10^-5 M after 48 hrs by SRB assay; conditions: TK-10, 48 h, read-out: Activity; how it was run: as §1
NCI-H522 = experiment: Growth inhibition of human NCI-H522 cells after 48 hrs by SRB assay; conditions: NCI-H522, 48 h
How it was run: (§2)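 NCI panel of about 60 human tumor lines, 48 h continuous exposure at five 10-fold dilutions from 10^-4 to 10^-8 M. SRB protein staining was read as absorbance at time zero, in untreated controls and at each concentration. GI50 is the concentration giving 50% lower net protein increase than controls. TGI is where Ti = Tz, and LC50 is 50% protein loss versus start.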

SNB-19 = experiment: Growth inhibition of human SNB19 cells after 48 hrs by SRB assay; conditions: SNB-19, 48 h
How it was run: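 NCI 60-cell-line human tumor panel. Cells were inoculated and preincubated for 24–48 h, then exposed continuously to compound for 48 h. Primary screen used a single 10^-5 M concentration. Growth was measured by sulforhodamine B protein staining, read spectrophotometrically, and reported as percent growth versus untreated controls. Selected compounds were also run at five 10-fold dilutions (10^-4 to 10^-8 M) to derive GI50 from time-zero-corrected absorbances.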

LOX IMVI = experiment: Growth inhibition of human LOXIMVI cells after 48 hrs by SRB assay; how it was run: as §2
Malme-3M = experiment: Growth inhibition of human MALME-3M cells after 48 hrs by SRB assay; how it was run: as §2
DU-145 = experiment: Growth inhibition of human DU145 cells after 48 hrs by SRB assay; conditions: DU-145, 48 h; how it was run: as §2
[1] = system: Photobacterium leiognathi; experiment: Antibacterial activity against Photobacterium leiognathi Sh1 assessed as inhibition of bacterial luminescence at 0.1 mg/mL after 10 mins by bioluminometry-based acute action test; parameters: scale not given: the % may be the effect or the level left
How it was run: (§3)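 Marine P. leiognathi Sh1 (Azov Sea shrimp isolate) diluted in chloride solution to 10^5 cells/mL; compounds suspended in DMSO mixed with 1 mL bacterial suspension. Acute test: 10 min at 25 °C, then bioluminescence measured by bioluminometer as % of compound-free control. Tetracycline reference.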

[2] = system: Photobacterium leiognathi; experiment: Antibacterial activity against Photobacterium leiognathi Sh1 assessed as inhibition of bacterial luminescence at 0.1 mg/mL after 10 mins by bioluminometry-based chronic action test; parameters: scale not given: the % may be the effect or the level left; conditions: in the assay text read “after 16 to 18 hrs” for “after 10 mins”
How it was run: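 Chronic (growth plus luminescence) test with P. leiognathi Sh1 at 10^5 cells/mL in chloride solution, compounds added in DMSO. After 10 min at 25 °C, growth medium added at 1:50 and the mix incubated 16–18 h at 30 °C. Luminescence then measured by bioluminometer as % of untreated control. Tetracycline reference.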

Escherichia coli = experiment: Antibacterial activity against Escherichia coli assessed as zone of inhibition at 0.5 mg/mL after 24 hrs by stiff-plate agar-diffusion method; conditions: read-out: DIZ
Aspergillus niger = experiment: Antifungal activity against Aspergillus niger assessed as zone of inhibition of late spore formation at 0.5 mg/mL after 48 to 72 hrs by stiff-plate agar-diffusion method; conditions: read-out: DIZ
SNB-75 = experiment: Cytotoxicity against human SNB75 cells assessed as cell growth at 10^-5 M after 48 hrs by SRB assay; conditions: SNB-75, 48 h, read-out: Activity; how it was run: as §1
UO-31 = experiment: Cytotoxicity against human UO31 cells assessed as cell growth at 10^-5 M after 48 hrs by SRB assay; conditions: UO-31, 48 h, read-out: Activity; how it was run: as §1
UACC-257 = experiment: Cytotoxicity against human UACC257 cells assessed as cell growth at 10^-5 M after 48 hrs by SRB assay; conditions: UACC-257, 48 h, read-out: Activity; how it was run: as §1
SK-OV-3 = experiment: Cytotoxicity against human SKOV3 cells assessed as cell growth at 10^-5 M after 48 hrs by SRB assay; conditions: SK-OV-3, 48 h, read-out: Activity; how it was run: as §1
SF-295 = experiment: Cytotoxicity against human SF295 cells assessed as cell growth at 10^-5 M after 48 hrs by SRB assay; conditions: SF-295, 48 h, read-out: Activity; how it was run: as §1
MDA-MB-231 = experiment: Cytotoxicity against human MDA-MB-231 cells assessed as cell growth at 10^-5 M after 48 hrs by SRB assay; conditions: MDA-MB-231, 48 h, read-out: Activity
How it was run: (§4)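 NCI 60-cell-line one-dose primary screen: cells inoculated and preincubated 24–48 h, then test agent added at a single 10^-5 M concentration for a further 48 h. Endpoint is sulforhodamine B protein staining read spectrophotometrically. Reported as percent growth relative to untreated control cells.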

SF-268 = experiment: Cytotoxicity against human SF268 cells assessed as cell growth at 10^-5 M after 48 hrs by SRB assay; conditions: SF-268, 48 h, read-out: Activity; how it was run: as §1
SN12C = experiment: Cytotoxicity against human SN12C cells assessed as cell growth at 10^-5 M after 48 hrs by SRB assay; conditions: read-out: Activity; how it was run: as §1
COLO 205 = experiment: Cytotoxicity against human COLO205 cells assessed as cell growth at 10^-5 M after 48 hrs by SRB assay; conditions: COLO 205, 48 h, read-out: Activity; how it was run: as §4
HCT-15 = experiment: Cytotoxicity against human HCT15 cells assessed as cell growth at 10^-5 M after 48 hrs by SRB assay; conditions: HCT-15, 48 h, read-out: Activity; how it was run: as §4
HT-29 = experiment: Cytotoxicity against human HT-29 cells assessed as cell growth at 10^-5 M after 48 hrs by SRB assay; conditions: HT-29, 48 h, read-out: Activity; how it was run: as §4
SK-MEL-28 = experiment: Cytotoxicity against human SK-MEL-28 cells assessed as cell growth at 10^-5 M after 48 hrs by SRB assay; conditions: SK-MEL-28, 48 h, read-out: Activity; how it was run: as §1
IGROV-1 = experiment: Cytotoxicity against human IGROV1 cells assessed as cell growth at 10^-5 M after 48 hrs by SRB assay; conditions: IGROV-1, 48 h, read-out: Activity; how it was run: as §4
OVCAR-8 = experiment: Cytotoxicity against human OVCAR8 cells assessed as cell growth at 10^-5 M after 48 hrs by SRB assay; conditions: OVCAR-8, 48 h, read-out: Activity; how it was run: as §1
[3] = system: Photobacterium leiognathi; experiment: Antibacterial activity against Photobacterium leiognathi Sh1 assessed as inhibition of bacterial luminescence at 0.025 mg/mL after 10 mins by bioluminometry-based acute action test; parameters: scale not given: the % may be the effect or the level left; how it was run: as §3
[4] = read-out: pLC50 (the source's name) (converted)

What does the source list for `CCC1C2CCC(C2)C1NC(=O)CSc1nc2ccccc2c2nc(=O)c(-c3ccc(OC)cc3)nn12` (stereo unspecified)?
growth at 10 µM (RXF 393): 9.46%; growth at 10 µM (TK-10): 13.8%; GI50 (NCI-H522): 1.35 µM; CC50 (NCI-H522; [4]): 38.9 µM; TGI (NCI-H522; read-out: pTGI (converted)): 7.94 µM; GI50 (SNB-19): 3.47 µM; CC50 (SNB-19; [4]): > 50.1 µM; TGI (SNB-19; read-out: pTGI (converted)): 22.4 µM; GI50 (LOX IMVI): 3.55 µM; CC50 (LOX IMVI; [4]): > 50.1 µM; TGI (LOX IMVI; read-out: pTGI (converted)): 18.2 µM; GI50 (Malme-3M): 3.89 µM; CC50 (Malme-3M; [4]): > 50.1 µM; TGI (Malme-3M; read-out: pTGI (converted)): 24.5 µM; GI50 (DU-145): 3.16 µM; CC50 (DU-145; [4]): > 50.1 µM; TGI (DU-145; read-out: pTGI (converted)): 37.2 µM; Activity [1]: 84%; Activity [2]: 144%; zone of inhibition at 500 µg/mL (Escherichia coli): 0 mm; zone of inhibition at 500 µg/mL (Aspergillus niger): 18 mm; growth at 10 µM (SNB-75): 4.94%; growth at 10 µM (UO-31): -12.7%; growth at 10 µM (UACC-257): 55.6%; growth at 10 µM (SK-OV-3): -5.12%; growth at 10 µM (SF-295): 69.9%; growth at 10 µM (MDA-MB-231): 22.5%; growth at 10 µM (SF-268): 66.3%; growth at 10 µM (SN12C): 57.8%; growth at 10 µM (COLO 205): 28.6%; growth at 10 µM (HCT-15): 67.9%; growth at 10 µM (HT-29): 42.8%; growth at 10 µM (SK-MEL-28): 68.7%; growth at 10 µM (IGROV-1): 17%; growth at 10 µM (OVCAR-8): 53.1%; Activity [3]: 38.5%
